This is an account of results in PMC2842482 (ACS chemical biology, 2010).

For one data set, the target named is rat Arginase I. The following applies: rat Arginase I at pH 9.0; cited from earlier work.
The target in another data set is T1, Co-hArgI (Homo sapiens, UniProt P05089).
T1 sequence (P05089 1-322): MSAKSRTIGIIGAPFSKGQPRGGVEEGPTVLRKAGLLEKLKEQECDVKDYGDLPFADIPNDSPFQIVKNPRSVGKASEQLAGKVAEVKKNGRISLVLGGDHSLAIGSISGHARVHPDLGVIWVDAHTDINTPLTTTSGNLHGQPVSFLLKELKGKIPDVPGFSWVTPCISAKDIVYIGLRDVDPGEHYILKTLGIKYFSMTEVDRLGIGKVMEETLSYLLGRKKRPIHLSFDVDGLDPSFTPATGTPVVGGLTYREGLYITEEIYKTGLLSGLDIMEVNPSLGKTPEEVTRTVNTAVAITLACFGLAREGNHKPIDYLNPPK
Nature of the data set: Inhibition of Co-hArgI by L-Orn and L-Leu. The format is biochemical.

In the next data set the target is T2, Mn-hArgI (Homo sapiens, UniProt P05089).
T2 sequence (P05089 1-322): T1 sequence (P05089 1-322)
Nature of the data set: Inhibition of Mn-hArgI by L-Orn and L-Leu. The format is biochemical.

A further data set deals with hArgII. The following applies: cited from earlier work.
For data set [1] the following is noted: aqueous solution; cited from earlier work.
Data set [2] in a line: Steady-state kinetics of L-Arg hydrolysis by purified hArgI. The format is biochemical. The following applies: for kcat: hydrolysis of L-Arg, 100 mM Hepes buffer; for Fold change KM L-Arg: pH 7.4 vs pH 8.5; for Km: read-out: KM L-Arg. The gist of the method: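 His6-TEV-tagged human ArgI expressed in E. coli BL21 and IMAC-purified. Loaded with 10 mM CoCl2 or MnSO4 (15 min, 50–55 °C), then exchanged into 100 mM HEPES/10% glycerol, pH 7.4. Concentration taken from A280 in 6 M guanidinium. Enzyme-started reactions quenched with 12 N HCl after 30 s. Urea derivatised with DAMO/thiosemicarbazide/Fe3+ (COLDER) by 15 min boiling, read at A530 with L-Arg blanks. At least triplicate; Michaelis–Menten fit.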

A short description of data set [3]: Serum stability in pooled human serum. The format is in vitro ADME. The following applies: 1 μM enzyme, 37 °C. The gist of the method:
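Purified His-tagged hArgI (E. coli BL21, IMAC, metal-loaded with 10 mM CoCl2 or MnSO4, 15 min at 50–55 °C) added at 1 µM to pooled human serum at 37 °C. Aliquots taken at time points and tested in triplicate for hydrolysis of 1 mM L-Arg. Rate versus time fitted to a single exponential or a biphasic decay model to give t1/2.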

A further data set has as its system melanoma cell line A375. The following applies: for IC50: A375 melanoma cells, MTT.
Data set [4] in a line: pH rate dependence of manganese and cobalt arginase. The format is biochemical. The following applies: for apparent pKa of kcat vs pH (one-pKa model) / apparent pKa of 1/KM vs pH, lower pKa / apparent pKa of 1/KM vs pH, upper pKa: 37 °C; for apparent pKa of kcat vs pH (one-pKa model): Co-hArgI value tentative; for apparent pKa of 1/KM vs pH, lower pKa / apparent pKa of 1/KM vs pH, upper pKa: bell shaped curve; for ascending limb pKa of kcat/KM vs pH (fit) / descending limb pKa of kcat/KM vs pH (fit): two pKa Henderson-Hasselbach model. The gist of the method:
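Mn- or Co-substituted enzyme assayed at 37 °C, at least in triplicate, in 100 mM buffers: acetate (pH 5–5.5), MES (6–6.5), HEPES (7–7.8), Tris (8–9), Capso (9–10.5). L-Arg ranged 30 µM–80 mM depending on pH. Michaelis–Menten fits gave kcat and KM. kcat/KM versus pH fitted to a Henderson–Hasselbalch form for ascending and descending pKa, with Segel correction. Log kcat and 1/KM plotted versus pH.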

Data set [5] is described as follows: Thermal denaturation by circular dichroism. The following applies: 100 mM phosphate buffer, pH 7.4, θ222. The format is physicochemical. The gist of the method:
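Co-substituted enzyme at 6 µM in 100 mM phosphate, pH 7.4. Molar ellipticity at 222 nm monitored from 25 to 90 °C. Fraction denatured calculated as the ratio to the ellipticity of fully unfolded protein. Data fitted to a modified logistic equation for the transition midpoint.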
In general terms: CD spectra are sensitive to the conformation of chiral molecules.

For data set [6], the system named is hepatocellular carcinoma cell line, Hep3b. Kind of data set: In vitro cytotoxicity. The format is cell-based, human.
The nature of data set [7]: Kinetics of deactivation in HEPES buffer with added Co^2+. The following applies: 100 mM HEPES, pH 7.4, 37 °C, in the presence of 500 μM Co^2+. The format is physicochemical.
For data set [8] the following is noted: rat enzyme; cited from earlier work.
The conditions of data set [9]: cited from earlier work.

Where “and” joins values, the source holds several entries; their conditions need not be identical. Equal entries are not always repeated. Where two headings read alike, the source gives them in different places.

One may read the Ki as a measure of affinity in units of concentration, obtained from inhibition or displacement. In the case of `NCCCC[C@H](N)C(=O)O` [L-Lys], the Ki at rat Arginase I was 900 µM.

For the molecule `NCCC[C@H](N)C(=O)O` [L-Orn, L-Ornithine], the Ki on Co-hArgI (read-out: Ki L-Orn, pH 7.4) was determined as 76 ± 16 µM; on Co-hArgI (read-out: Ki L-Orn, pH 8.5) it was 50 ± 7 µM; at Co-hArgI (read-out: Ki L-Orn, pH 8.5, 37 °C), 64 ± 9 µM; on Mn-hArgI (read-out: Ki L-Orn, pH 7.4), 2400 µM; at Mn-hArgI (read-out: Ki L-Orn, pH 8.5) it was 530 ± 60 µM.

As to `CC(C)C[C@H](N)C(=O)O` [L-Leu, L-Leucine], the Ki was 480 ± 50 µM on Co-hArgI (Ki L-Leu, pH 7.4); 1300 µM at Co-hArgI (Ki L-Leu, pH 8.5); 1000 ± 100 µM at hArgII; 390 ± 40 µM at Mn-hArgI (Ki L-Leu, pH 7.4); 640 ± 40 µM at Mn-hArgI (Ki L-Leu, pH 8.5). Besides, the “Fold change Ki L-Leu” value on Co-hArgI (pH 7.4 vs pH 8.5) is “(2.7) fold”; on Mn-hArgI (pH 7.4 vs pH 8.5), “(1.6) fold”.

Regarding `NC(N)=NCCN1CCNCCNCCNCC1.[Zn+2]`, the “apparent pKa of guanidinium deprotonation” value in [1] is 5.9.

B1: Mn-hArgI: recombinant human Arginase I with the native di-nuclear Mn^2+ cofactor (protein, UniProt P05089 1-322, looked up)
Arginase-1: T1 sequence (P05089 1-322)
modifications: Mn2+ cofactor
For orientation: kcat means the maximal rate divided by the concentration of active sites. The Km is the concentration of substrate that gives half-maximal velocity. By IC50 is commonly meant the concentration at which inhibition is half-maximal. A high value points to weaker potency. Turning to B1, the kcat in data set [2] (pH 7.4, 37 °C) was 300 ± 12 s⁻¹ and 300 s⁻¹. In data set [2], the “Fold change KM L-Arg” value is “(1. 4) fold”. Further, the Km in data set [2] (pH 7.4, 37 °C, listed as Mn-ArgI) is 2330 µM. For the same molecule, the Km in [2] (pH 8.5) came out at 1600 µM. Besides, the “t½ of activity (single exponential loss)” value in data set [3] turned out to be 4.8 ± 0.8 h. The same molecule returned an IC50 in the data set on melanoma cell line A375 of 0.0041 ± 0.0001 µM. Moreover, in [4], the “apparent pKa of kcat vs pH (one-pKa model)” value came out at 8.1 ± 0.05; the “apparent pKa of 1/KM vs pH, lower pKa” value was 7.1 ± 0.1 and 7.1; the “apparent pKa of 1/KM vs pH, upper pKa” value is 10.7 ± 0.3 and 10.7; the “ascending limb pKa of kcat/KM vs pH (fit)” value is 8.4 ± 0.1. In addition, the “descending limb pKa of kcat/KM vs pH (fit)” value in data set [4] was 11.0 ± 0.1. For the same molecule, the “fold increase of rate (kcat) with pH” value in [4] (over the pH range studied (log slope = 0.5)) is recorded as “more than 30 fold”. In [4] (pH 6 to pH 8.5), this molecule registered a log kcat slope of 0.5.

B2: Co-hArgI: Co^2+ substituted human Arginase I, recombinant, His6-tagged, expressed in E. coli (protein, UniProt P05089 1-322, looked up)
Arginase-1: T1 sequence (P05089 1-322)
modifications: Co2+ substituted; His6 tag
As to B2, the “TM (mid-point temperature for unfolding)” value in data set [5] turned out to be 74 °C. Moreover, in [2] (pH 7.4, 37 °C), the kcat is 240 ± 14 s⁻¹ and 240 s⁻¹; the Km worked out at 190 ± 40 µM. In addition, in data set [2], the “Fold change KM L-Arg” value is “(1.4) fold”. Besides, in data set [2] (pH 8.5), the Km is 140 ± 10 µM. Also, the “fold lower IC50 than Mn-hArgI” value in data set [6] (Hep3b) came out at 15 fold. In addition, the “fold lower IC50 value” in data set [6] (human hepatocellular carcinoma and melanoma cell lines) was 12-15 fold. In data set [7], the “t½ of activity (monophasic sigmoidal loss)” value was found to be 45 ± 2 h. Further, in the data set on melanoma cell line A375, the “fold increase in cytotoxicity vs Mn-hArgI” value was ~ 13 fold and the IC50 is 0.00032 ± 6e-05 µM. Besides, in data set [4], the “apparent pKa of kcat vs pH (one-pKa model)” value was found to be 5.2 ± 0.1; the “apparent pKa of 1/KM vs pH, lower pKa” value stood at 7.2 ± 0.1; the “apparent pKa of 1/KM vs pH, upper pKa” value was 9.7 ± 0.1 and 9.7; the “ascending limb pKa of kcat/KM vs pH (fit)” value came to 7.4 ± 0.1. In addition, the “descending limb pKa of kcat/KM vs pH (fit)” value in [4] worked out at 10.0 ± 0.1. For the same molecule, the log kcat slope in data set [4] (pH 5 - 6) is 0.43. For the same molecule, in data set [4] (pH 6 – 10.5), the log kcat slope is ~ 0.03 and 0.03.

B3: rat Mn-ArgI: rat Arginase I with Mn^2+, literature comparator (protein, UniProt P07824 1-323, looked up)
Arginase-1: MSSKPKPIEIIGAPFSKGQPRGGVEKGPAALRKAGLVEKLKETEYNVRDHGDLAFVDVPNDSPFQIVKNPRSVGKANEQLAAVVAETQKNGTISVVLGGDHSMAIGSISGHARVHPDLCVIWVDAHTDINTPLTTSSGNLHGQPVAFLLKELKGKFPDVPGFSWVTPCISAKDIVYIGLRDVDPGEHYIIKTLGIKYFSMTEVDKLGIGKVMEETFSYLLGRKKRPIHLSFDVDGLDPVFTPATGTPVVGGLSYREGLYITEEIYKTGLLSGLDIMEVNPTLGKTPEEVTRTVNTAVALTLSCFGTKREGNHKPETDYLKPPK
modifications: Mn2+ cofactor
In the case of B3, the TM in data set [8] was 75 °C.

B4: metallo-β-lactamase from B. cereus: metallo-β-lactamase from B. cereus with Mn^2+ or Co^2+ cofactor (protein, UniProt P04190 31-257, looked up)
Metallo-beta-lactamase type 2: SQKVEKTVIKNETGTISISQLNKNVWVHTELGSFNGEAVPSNGLVLNTSKGLVLVDSSWDDKLTKELIEMVEKKFQKRVTDVIITHAHADRIGGIKTLKERGIKAHSTALTAELAKKNGYEEPLGDLQTVTNLKFGNMKVETFYPGKGHTEDNIVVWLPQYNILVGGCLVKSTSAKDLGNVADAYVNEWSTSIENVLKRYRNINAVVPGHGEVGDKGLLLHTLDLLK
modifications: Mn2+ or Co2+ cofactor
One may read the pKa as the negative logarithm of the acid dissociation constant. For B4, the values for the pKa in [9] (Co^2+ as the cofactor) and in data set [9] (with Mn^2+) were 6.9 and 8.4, respectively.

B5: bovine carboxypeptidase A: bovine carboxypeptidase A with Mn^2+ or Co^2+ as cofactor (protein, UniProt P00730 111-419, looked up)
Carboxypeptidase A1: ARSTNTFNYATYHTLDEIYDFMDLLVAEHPQLVSKLQIGRSYEGRPIYVLKFSTGGSNRPAIWIDLGIHSREWITQATGVWFAKKFTEDYGQDPSFTAILDSMDIFLEIVTNPDGFAFTHSQNRLWRKTRSVTSSSLCVGVDANRNWDAGFGKAGASSSPCSETYHGKYANSEVEVKSIVDFVKDHGNFKAFLSIHSYSQLLLYPYGYTTQSIPDKTELNQVAKSAVEALKSLYGTSYKYGSIITTIYQASGGSIDWSYNQGIKYSFTFELRDTGRYGFLLPASQIIPTAQETWLGVLTIMEHTLNNLY
modifications: Mn2+ or Co2+ cofactor
Regarding B5, the “acidic limb kinetic pKa” value in data set [9] (Co^2+ substitution) is given as 5.3; in data set [9] (Mn^2+ as a cofactor) it was 6.4.
